# Screen size: about 2,100 compounds; about 75 (4%) were called active.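 How the source made its calls: active means calcium fluorescence trace judged by eye to show a response, as agonist, enhancer of the glutamate response, or inhibitor; inactive means trace judged by eye to show no response.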 The entries come from a sample that favours actives as a whole.
# Target: Metabotropic glutamate receptor 8 (Rattus norvegicus) (UniProt P70579)
# Test: mGlu8-mediated intracellular calcium response modulators – cell-based, HEK293 rmGlu8, Gqi9 chimera, Fluo-4 calcium, counter-screen for GIRK activator project, confirmation (AID 623869)
# Details: HEK293 rmGlu8/Gqi9 calcium flux, Fluo-4 fluorescence; glutamate at EC20 added after compound
# Procedure, shortened: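 Material: rat mGlu8 HEK-293 cells with transient Gqi9. Medium: HEPES-buffered HBSS, pH 7.4. Compound: one dose, 20 µM addition solution, 0.2% DMSO. Schedule: compound 4 min before glutamate, then 2 min recording. Technique: Fluo-4 calcium fluorescence sampled at 1 Hz.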
# Metabotropic glutamate receptor 8 (Rattus norvegicus), sequence (P70579 whole entry, looked up): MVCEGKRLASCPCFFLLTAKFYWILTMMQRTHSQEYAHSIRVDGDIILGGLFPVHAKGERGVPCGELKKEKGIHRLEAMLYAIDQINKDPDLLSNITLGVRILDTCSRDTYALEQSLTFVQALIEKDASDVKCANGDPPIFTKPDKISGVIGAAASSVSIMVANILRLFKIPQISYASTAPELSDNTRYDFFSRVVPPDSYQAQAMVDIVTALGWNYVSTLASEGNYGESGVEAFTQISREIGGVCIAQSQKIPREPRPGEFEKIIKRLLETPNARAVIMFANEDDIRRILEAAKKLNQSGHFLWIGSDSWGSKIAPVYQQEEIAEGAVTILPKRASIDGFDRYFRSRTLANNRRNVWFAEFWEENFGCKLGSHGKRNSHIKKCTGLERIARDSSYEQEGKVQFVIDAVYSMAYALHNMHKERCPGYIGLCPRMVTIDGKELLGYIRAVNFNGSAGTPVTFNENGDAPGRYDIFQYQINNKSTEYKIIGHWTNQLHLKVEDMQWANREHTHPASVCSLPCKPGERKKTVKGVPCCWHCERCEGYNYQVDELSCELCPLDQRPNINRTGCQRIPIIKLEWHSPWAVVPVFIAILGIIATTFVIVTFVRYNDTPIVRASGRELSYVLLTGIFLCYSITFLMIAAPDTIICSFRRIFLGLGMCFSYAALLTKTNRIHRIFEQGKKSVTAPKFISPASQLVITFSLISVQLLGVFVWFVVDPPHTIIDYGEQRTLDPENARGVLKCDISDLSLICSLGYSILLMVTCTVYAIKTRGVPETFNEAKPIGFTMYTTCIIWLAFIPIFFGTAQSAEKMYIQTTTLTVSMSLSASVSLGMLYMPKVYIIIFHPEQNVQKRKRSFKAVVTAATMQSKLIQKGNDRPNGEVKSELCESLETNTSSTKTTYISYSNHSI
row,SMILES,outcome
1,CC(C)(C)c1ccc(C(=O)NC(=S)Nc2nc3c(s2)CCCC3)cc1,active; 2
2,Cc1cc(NC(=O)c2c(F)cccc2Cl)n(-c2nc3ccccc3[nH]2)n1,inactive; 0
3,COc1ccc(-c2cc(C(F)(F)F)c3c(n2)sc2c(O)cc(=O)[nH]c23)c(OC)c1,active; 2
4,COc1ccc(CNc2nc(-c3cccnc3)nn2C(=O)c2ccco2)cc1,active; 2
5,Cc1cccc(NC(=S)NC(=O)c2ccco2)n1,inactive; 0
6,O=C(Nc1nnc(-c2ccc3c(c2)CCCC3)o1)c1ccccc1,inactive; 4
7,Cc1ccc(OCC(=O)NNC(=O)C(=O)NC(C)(C)C)cc1,inactive; 0
8,CC(C)COn1c(=S)[nH]c2ccccc2c1=O,inactive; 0
9,CCNC(=S)Nc1scc(-c2ccccc2)c1C(=O)OCC,inactive; 0
10,COc1ccc(/C=N\NC(=S)SCN2C(=O)C3CCC(C)(C2=O)C3(C)C)cc1 (centres undefined),inactive; 0
11,CC(C)(C)C(=O)NC(=S)NNC(=O)c1sc2ccccc2c1Cl,active; 1
12,Cc1cc(C(=O)CSc2n[nH]c(N)n2)c(C)n1-c1cc(F)ccc1F,inactive; 0
13,Cc1cccc(NC(=S)NNC(=O)c2sccc2C)c1,inactive; 0
14,C=CCNC(=S)Nc1sc2c(c1C(=O)OCC)CC(C)(CC)OC2 (centres undefined),inactive; 0
15,COC(=O)C1=NN(C(=O)c2ccc(Cl)cc2)C(O)(c2ccccc2)C1 (centres undefined),inactive; 4
16,Cc1ccccc1C(=O)NNC(=S)NC(=O)c1ccccc1,active; 1
17,O=C(COc1ccccc1Cl)NC(=S)N1CCc2ccccc21,inactive; 0
18,CCC(=O)n1nc(-c2cccnc2)nc1NCc1ccc(OC)cc1,inactive; 0
19,Cc1ccc(Nc2cc(C)nn2-c2nc(C)cc(=O)[nH]2)cc1,active; -1
20,CN(C)CCCNC(=O)c1ccc(-c2nc(-c3ccc(Cl)cc3)cs2)cc1,inactive; 0
21,COc1cc(-c2nnc(CSc3nc4ccccc4s3)o2)cc(OC)c1OC,inactive; 0
22,O=C(Nc1nnc(-c2ccccc2Cl)o1)c1ccc(S(=O)(=O)N2CCCCCC2)cc1,inactive; 3

row,SMILES,outcome
1,COc1ccc(-c2nnc(CSc3nc4ccccc4c(=O)n3C)o2)cc1OC,active; 2
2,CC(C)CNC(=S)NC(=O)c1ccc([N+](=O)[O-])cc1,inactive; 0
3,O=S(=O)(Nc1ccccc1N1CCCCC1)c1ccc(Cl)s1,inactive; 0
4,FC(F)(F)c1cnc(NNC(=S)Nc2ccccc2Cl)c(Cl)c1,active; 1
5,COC(=O)CSC1=NS(=O)(=O)c2ccccc21,active; -1
6,O=C(NC(=S)N1CCN(c2ccc(Cl)cc2[N+](=O)[O-])CC1)c1cccs1,inactive; 0
7,Cc1cccc(NC(=S)NNC(=O)c2csc3c2CCCC3)c1,inactive; 0
8,S=c1nc(-c2ccc(Br)cc2)oc2c1CCCC2,inactive; 0
9,COC(=O)c1onc(C(=O)c2ccccc2)c1C(=O)OC,inactive; 0
10,CCCn1c(=O)c2ccccc2n2c(SCC(=O)N3CCc4ccccc4C3)nnc12,inactive; 0
11,CCOc1ccc(-c2nc(-c3cccnc3)no2)cc1OCC,active; 2
12,C=CCn1c(O)c(N=NC(=O)OC(C)(C)C)c2ccccc21,inactive; 0
13,Cn1c(=O)c2c(nc3sccn32)n(C)c1=O,inactive; 0
14,CC12CCC(C(=O)N(CSC(=S)N/N=C\c3ccccc3)C1=O)C2(C)C (centres undefined),inactive; 0
15,COC(=O)c1ccccc1NC(=O)Nc1cnccn1,inactive; 0
16,Cc1ccc(-c2cc(-c3ccccc3)[nH]c(=S)c2C#N)cc1,inactive; 0
17,CC1Cc2ccccc2N1C(=S)NC(=O)c1ccc(Cl)cc1Cl (centres undefined),inactive; 0
18,Cc1ccc(C(=O)CC(=O)c2cc(Cl)ccc2O)cc1,inactive; 0
19,C=CCN(CC=C)C(=S)NC(=O)c1ccc(C)c(Br)c1,inactive; 0
20,O=C(NC(=S)Nc1ccccc1)c1csnn1,inactive; 0
21,Fc1ccc(/C=N/n2c(-c3cccs3)n[nH]c2=S)cc1,inactive; 0
22,O=C1OC2(CCCCC2)OC(=O)C1=CNc1nc2ccccc2s1,inactive; 0

row,SMILES,outcome
1,CCCCNC(=S)NC(=O)c1ccc([N+](=O)[O-])cc1,inactive; 0
2,CCCCOC(=S)NC(=O)c1sc2ccccc2c1Cl,inactive; 0
3,Cc1cccc(N=C2NC(=O)/C(=C/C=C/c3ccco3)S2)c1C,inactive; 0
4,Cc1cc(C)c2[nH]c(=S)cc(C)c2c1,inactive; 0
5,CC(c1ccc(Cl)cc1)n1c(-c2ccc3ccccc3n2)n[nH]c1=S (centres undefined),inactive; 0
6,COC(=O)c1c(NS(=O)(=O)c2cccs2)sc2c1CCCC2,inactive; 0
7,Cc1nc(SC2CCOC2=O)c2c(C)c(C)sc2n1 (centres undefined),inactive; 0
8,O=C(NC(=S)Nc1ccccc1)c1cc(-c2ccccc2)nc2ccccc12,inactive; 0
9,O=C1NC(=S)/C(=C\c2ccc(-c3ccccc3Cl)o2)S1,inactive; 3
10,COc1ccc2nc(N3C(=O)/C(=C/c4ccccc4)NC3=S)sc2c1,inactive; 0
11,CCCCOc1ccc(C(=O)NNC(=S)NC(=O)CC)cc1,inactive; 0
12,O=C(NC(=S)N1CCCc2ccccc21)c1ccc([N+](=O)[O-])cc1,inactive; 0
13,CN(C)S(=O)(=O)c1cccc(NC(=S)Nc2ccc(Cl)cc2Cl)c1,inactive; 4
14,CSCSC1=C(C#N)C(c2ccccc2Cl)C(C(C)=O)=C(C)N1 (centres undefined),inactive; 0
15,CCc1c(C)c(C#N)c2nc3ccccc3n2c1NCc1ccco1,inactive; 0
16,CCOC(=O)C1=C(C)Nc2nnnn2C1c1ccccc1Cl (centres undefined),inactive; 0
17,CCCCN(CCCC)C(=S)NC(=O)C(C)(C)C,inactive; 0
18,FC(F)(F)c1cnc(NNC(=S)Nc2ccc(Cl)cc2)c(Cl)c1,inactive; 4
19,COc1ccc(C(=O)NNC(=S)NC(=O)c2ccco2)cc1,inactive; 4
20,CCCCN(CCCC)C(=S)NC(=O)c1ccccc1Cl,inactive; 0
21,COC(=O)c1cc(CSc2nc3ccc(C)cc3[nH]2)oc1C,inactive; 0
22,CCCCn1c(=S)[nH]c2c(oc3ccc(Cl)cc32)c1=O,inactive; 0

row,SMILES,outcome
1,COC(=O)C1=NN(C(=O)c2ccc(C)cc2)C(O)(c2ccc(Cl)cc2)C1 (centres undefined),inactive; 4
2,COC(=O)c1sccc1NC(=O)CSc1ccccc1NS(=O)(=O)c1cc(Cl)ccc1Cl,inactive; 0
3,FC(F)(F)c1cccc(N2CCN(C(=S)NC3CCCCC3)CC2)c1,inactive; 0
4,O=C(N/N=C(\c1ccccc1)c1cccnc1)C(O)(c1ccccc1)c1ccccc1,inactive; 0
5,O=C1Nc2ccccc2C12OCC1(CO2)COC2(OC1)C(=O)Nc1ccccc12 (centres undefined),active; 2
6,O=C(NC(NC(=S)Nc1ccc(Cl)cc1Cl)C(Cl)(Cl)Cl)c1cccc([N+](=O)[O-])c1 (centres undefined),inactive; 4
7,O=C(O)c1ccccc1C(=O)Nc1ccc(-c2csc(-c3ccccc3)n2)cc1,active; 1
8,Cc1onc(-c2ccccc2)c1C(=O)NC(=S)Nc1sc2c(c1C#N)CCCC2,inactive; 0
9,CC(C)Sc1nc2c(c(=O)[nH]1)C(c1cccs1)C1=C(CC(C)(C)CC1=O)N2 (centres undefined),inactive; 0
10,CCCn1c(=O)c2ccccc2n2c(SCCOc3ccccc3F)nnc12,active; 2
11,O=C1NC(=O)/C(=C\c2ccccc2Oc2ccc(F)c(F)c2)S1,inactive; 0
12,Cc1ccc2nc(-c3ccc(O)cc3)c(Nc3ccc4c(c3)OCCO4)n2c1,inactive; -1
13,C=C(C)CNC(=S)Nc1nc2c(cc1C(=O)OCC)CCCC2,inactive; 0
14,O=C(NC(=S)NCCc1ccccc1)c1ccco1,inactive; 0
15,CSc1nc(-c2ccccc2)[nH]c(=S)c1C(C)=O,inactive; 0
16,Cc1ccc(NC(=S)c2nc3ccccc3[nH]2)cc1,inactive; 0
17,O=[N+]([O-])c1ccc(/C=N/NC(=S)Nc2ccccc2F)o1,inactive; 0
18,Cc1ccc(C)c(NC(=S)NNC(=O)c2csc(C(C)C)c2)c1,inactive; 0
19,CCOC(=O)c1sc2ncnc(NCc3ccco3)c2c1C,active; 2
20,Fc1cccc2sc(Nc3nnc(-c4ccco4)o3)nc12,inactive; 0
21,CNC(=S)N/N=C1\C(=O)c2cccc3cccc1c23,inactive; 0
22,Cc1ccc(/C=N/n2c(-c3cccs3)n[nH]c2=S)cc1,inactive; 0

row,SMILES,outcome
1,CC(Oc1ccc(Cl)cc1)C(=O)NNC(=S)NC(=O)c1ccco1 (centres undefined),active; 1
2,O=C(NNc1nc2ccccc2nc1C(F)(F)F)c1ccccc1,inactive; 0
3,Cc1ccccc1C(=O)Nc1nc(=S)ss1,active; 1
4,S=c1[nH]nc(-c2cc3c(s2)-c2ccccc2CC3)o1,active; -1
5,C=CCn1c(=S)[nH]c2sc3c(c2c1=O)CCC3,inactive; 0
6,CSc1nc(N2CCOCC2)c2c(c1C#N)CC(C)(C)OC2,inactive; 0
7,CC(Oc1ccc2ccccc2c1)C(=O)NNC(=S)NC(=O)c1ccco1 (centres undefined),inactive; 4
8,CC(C)CNC(=S)Nc1ccc(Oc2ccccc2)cc1,active; 2
9,O=C(NC(=S)N1CCN(Cc2ccc3c(c2)OCO3)CC1)c1cccc(Br)c1,inactive; 0
10,C=CCNC(=S)Nc1sc2c(c1C(=O)OCC)CC(C(C)C)OC2 (centres undefined),inactive; 0
11,COC(=O)c1ccc(C(=O)NC(=S)Nc2nc3c(s2)CCCC3)cc1,inactive; 0
12,COC(=O)c1sc(NC(=S)NC(=O)c2ccccc2Cl)nc1C,inactive; 0
13,CCCN1C(=O)/C(=C/c2ccc(C)s2)NC1=S,inactive; 0
14,CC(Nc1ccc(Br)cn1)c1cc(Cl)ccc1O (centres undefined),inactive; 0
15,O=C(NC(=S)Nc1ccccn1)c1ccco1,inactive; 0
16,C/C(=N\NC(=O)c1cccc(F)c1)c1ccc(Br)s1,active; 1
17,Cc1cccc(C(=O)NC(=S)NNC(=O)c2cccs2)c1,active; 1
18,C=CCn1c(=S)[nH]c2ccccc2c1=O,inactive; 0
19,Cc1ccc(N2C(=S)N=C(Nc3ccccc3C)C23CCOC(C)(C)C3)cc1 (centres undefined),inactive; 0
20,CCc1ccc2c(c1)c(N=NC1=NC(=O)CS1)c(O)n2C,inactive; 0
21,CCOC(=O)c1c(NC(=S)NC)sc2c1CC(C)(C)SC2,inactive; 0
